From ChEMBL document CHEMBL2375213, “Synthesis and anticancer activity of novel spiro-isoxazoline and spiro-isoxazolidine derivatives of α-santonin” (Eur J Med Chem, 2013)

Tests used:
[1] = test system: HEp-2; assay: Antiproliferative activity against human Hep2 cells after 48 hrs by sulforhodamine B assay; assay type: functional, cell-based; conditions: HEp-2, 48 h
[2] = test system: MCF7; assay: Antiproliferative activity against human MCF7 cells after 48 hrs by sulforhodamine B assay; assay type: functional, cell-based; conditions: MCF7, 48 h
[3] = test system: A549; assay: Antiproliferative activity against human A549 cells after 48 hrs by sulforhodamine B assay; assay type: functional, cell-based; conditions: A549, 48 h
[4] = test system: PC-3; assay: Antiproliferative activity against human PC3 cells after 48 hrs by sulforhodamine B assay; assay type: functional, cell-based; conditions: PC-3, 48 h
[5] = test system: HCT-116; assay: Antiproliferative activity against human HCT116 cells after 48 hrs by sulforhodamine B assay; assay type: functional, cell-based; conditions: HCT-116, 48 h
[6] = test system: THP-1; assay: Antiproliferative activity against human THP1 cells after 48 hrs by sulforhodamine B assay; assay type: functional, cell-based; conditions: THP-1, 48 h
[7] = test system: PC-3; assay: Cell cycle arrest in human PC3 cells assessed as accumulation at M phase at 5 uM after 24 hrs by propidium iodide staining-based FACS flow cytometric analysis (reference value: 3%); assay type: functional
Procedure, shortened: (§1)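 PC-3 cells (1×10^6/well) exposed 24 h to test agent at 1, 5 or 10 μM. Cells washed twice in ice-cold PBS, fixed in 70% ethanol for 30 min, then treated with RNase A (0.1 mg/mL, 37 °C, 30 min). Propidium iodide staining 30 min on ice in the dark. DNA content read by flow cytometry with 488 nm excitation and doublet discrimination, 10,000 events.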

[8] = test system: PC-3; assay: Cell cycle arrest in human PC3 cells assessed as accumulation at S phase at 5 uM after 24 hrs by propidium iodide staining-based FACS flow cytometric analysis (reference value: 8.5%); assay type: functional; procedure, shortened: as §1
[9] = test system: PC-3; assay: Cell cycle arrest in human PC3 cells assessed as accumulation at subG1 phase at 5 uM after 24 hrs by propidium iodide staining-based FACS flow cytometric analysis (reference value: 13.1%); assay type: functional; procedure, shortened: as §1
[10] = test system: PC-3; assay: Cell cycle arrest in human PC3 cells assessed as accumulation at G0/G1 phase at 5 uM after 24 hrs by propidium iodide staining-based FACS flow cytometric analysis (reference value: 68.2%); assay type: functional; procedure, shortened: as §1

CC1=C2[C@H]3OC(=O)C4(CC(c5ccc(F)cc5)=NO4)[C@@H]3CC[C@@]2(C)C=CC1=O (stereo partly specified)
IC50 [1]: 100 µM
IC50 [2]: 100 µM
IC50 [3]: 61 µM
IC50 [4]: 100000 nM
IC50 [5]: 100 µM
IC50 [6]: 100 µM

CC1=C2[C@H]3OC(=O)C4(CC(c5ccc6ccccc6c5)=NO4)[C@@H]3CC[C@@]2(C)C=CC1=O (stereo partly specified)
IC50 [1]: 100 µM
IC50 [2]: 30 µM
IC50 [3]: 2.9 µM
IC50 [4]: 600 nM
IC50 [5]: 100 µM
IC50 [6]: 0.4 µM

COc1ccc(C2=NOC3(C2)C(=O)O[C@@H]2C4=C(C)C(=O)C=C[C@]4(C)CC[C@H]23)cc1Br (stereo partly specified)
IC50 [1]: 100 µM
IC50 [2]: 100 µM
IC50 [3]: 100 µM
IC50 [4]: 100000 nM
IC50 [5]: 50 µM
IC50 [6]: 21 µM

COc1ccc([C@@H]2CC3(ON2c2ccccc2)C(=O)O[C@@H]2C4=C(C)C(=O)C=C[C@]4(C)CC[C@H]23)cc1Br (stereo partly specified)
IC50 [1]: 100 µM
IC50 [2]: 50 µM
IC50 [3]: 2.7 µM
IC50 [4]: 100 nM
IC50 [5]: 45 µM
IC50 [6]: 100 µM

CC1=C2[C@H]3OC(=O)C4(C[C@@H](c5cccc([N+](=O)[O-])c5)N(c5ccccc5)O4)[C@@H]3CC[C@@]2(C)C=CC1=O (stereo partly specified)
IC50 [1]: 100 µM
IC50 [2]: 23 µM
IC50 [3]: 10 µM
IC50 [4]: 900 nM
IC50 [5]: 48 µM
IC50 [6]: 42 µM

CC1=C2[C@H]3OC(=O)C4(CC(c5ccc(Cl)cc5Cl)=NO4)[C@@H]3CC[C@@]2(C)C=CC1=O (stereo partly specified)
IC50 [1]: 29 µM
IC50 [2]: 95 µM
IC50 [3]: 13 µM
IC50 [4]: 26000 nM
IC50 [5]: 29 µM
IC50 [6]: 35 µM

CC1=C2[C@H]3OC(=O)C4(C[C@@H](c5cc(F)cc(F)c5)N(c5ccccc5)O4)[C@@H]3CC[C@@]2(C)C=CC1=O (stereo partly specified)
IC50 [1]: 100 µM
IC50 [2]: 3.9 µM
IC50 [3]: 14 µM
IC50 [4]: 1400 nM
IC50 [5]: 28 µM
IC50 [6]: 0.8 µM

CC1=C2[C@H]3OC(=O)C4(C[C@@H](c5cc(Cl)ccc5Cl)N(c5ccccc5)O4)[C@@H]3CC[C@@]2(C)C=CC1=O (stereo partly specified)
IC50 [1]: 0.6 µM
IC50 [2]: 0.5 µM
IC50 [3]: 55 µM
IC50 [4]: 900 nM
IC50 [5]: 100 µM
IC50 [6]: 3.9 µM

CC1=C2[C@H]3OC(=O)C4(CC(c5ccc(O)cc5)=NO4)[C@@H]3CC[C@@]2(C)C=CC1=O (stereo partly specified)
IC50 [1]: 40 µM
IC50 [2]: 100 µM
IC50 [3]: 3.8 µM
IC50 [4]: 55000 nM
IC50 [5]: 8.2 µM
IC50 [6]: 100 µM

CC1=C2[C@H]3OC(=O)C4(C[C@H](c5cc(F)cc(F)c5)N(c5ccccc5)O4)[C@@H]3CC[C@@]2(C)C=CC1=O (stereo partly specified)
IC50 [1]: 100 µM
IC50 [2]: 0.09 µM
IC50 [3]: 100 µM
IC50 [4]: 700 nM
IC50 [5]: 0.09 µM
IC50 [6]: 25 µM

CC[C@@]1(O)C(=O)OCc2c1cc1n(c2=O)Cc2cc3ccccc3nc2-1 [CAMPTOTHECIN]
Activity [7]: 4.76%
Activity [8]: 4.94%
Activity [9]: 60.44%
Activity [10]: 30.17%

CC1=C2[C@H]3OC(=O)C4(C[C@@H](c5ccc([N+](=O)[O-])cc5)N(c5ccccc5)O4)[C@@H]3CC[C@@]2(C)C=CC1=O (single isomer, unassigned)
IC50 [1]: 100 µM
IC50 [2]: 0.9 µM
IC50 [3]: 66 µM
IC50 [4]: 600 nM
IC50 [5]: 100 µM
IC50 [6]: 0.1 µM

COc1ccc([C@H]2CC3(ON2c2ccccc2)C(=O)O[C@@H]2C4=C(C)C(=O)C=C[C@]4(C)CC[C@H]23)cc1Br (stereo partly specified)
IC50 [1]: 100 µM
IC50 [2]: 100 µM
IC50 [3]: 8.5 µM
IC50 [4]: 100 nM
IC50 [5]: 100 µM
IC50 [6]: 100 µM

CC1=C2[C@H]3OC(=O)C4(C[C@@H](c5ccc(F)c(Br)c5)N(c5ccccc5)O4)[C@@H]3CC[C@@]2(C)C=CC1=O (stereo partly specified)
IC50 [1]: 100 µM
IC50 [2]: 0.7 µM
IC50 [3]: 100 µM
IC50 [4]: 800 nM
IC50 [5]: 4.3 µM
IC50 [6]: 2.7 µM

COc1cccc2c1C(=O)c1c(O)c3c(c(O)c1C2=O)C[C@@](O)(C(=O)CO)C[C@@H]3O[C@H]1C[C@H](N)[C@H](O)[C@H](C)O1 [DOXORUBICIN]
IC50 [2]: 0.5 µM
IC50 [4]: 6000 nM

CC1=C2[C@H]3OC(=O)C4(CC(c5c(Cl)cccc5Cl)=NO4)[C@@H]3CC[C@@]2(C)C=CC1=O (stereo partly specified)
IC50 [1]: 15 µM
IC50 [2]: 27 µM
IC50 [3]: 100 µM
IC50 [4]: 100000 nM
IC50 [5]: 10 µM
IC50 [6]: 100 µM

CC1=C2[C@H]3OC(=O)C4(CC(c5c6ccccc6cc6ccccc56)=NO4)[C@@H]3CC[C@@]2(C)C=CC1=O (stereo partly specified)
IC50 [1]: 50 µM
IC50 [2]: 0.2 µM
IC50 [3]: 45 µM
IC50 [4]: 300 nM
IC50 [5]: 45 µM
IC50 [6]: 0.8 µM

CC1=C2[C@H]3OC(=O)C4(CC(c5cc(F)cc(F)c5)=NO4)[C@@H]3CC[C@@]2(C)C=CC1=O (stereo partly specified)
IC50 [1]: 100 µM
IC50 [2]: 0.5 µM
IC50 [3]: 8.2 µM
IC50 [4]: 2200 nM
IC50 [5]: 100 µM
IC50 [6]: 0.4 µM

CC1=C2[C@H]3OC(=O)C4(CC(c5ccccc5Cl)=NO4)[C@@H]3CC[C@@]2(C)C=CC1=O (stereo partly specified)
IC50 [1]: 7.3 µM
IC50 [2]: 0.5 µM
IC50 [3]: 5.9 µM
IC50 [4]: 900 nM
IC50 [5]: 100 µM
IC50 [6]: 0.2 µM

O=c1[nH]cc(F)c(=O)[nH]1 [FLUOROURACIL]
IC50 [1]: 4.5 µM
IC50 [3]: 4.9 µM
IC50 [4]: 2200 nM
IC50 [6]: 1 µM

COc1ccc(C2=NOC3(C2)C(=O)O[C@@H]2C4=C(C)C(=O)C=C[C@]4(C)CC[C@H]23)cc1 (stereo partly specified)
IC50 [1]: 100 µM
IC50 [2]: 0.02 µM
IC50 [3]: 0.2 µM
IC50 [4]: 100000 nM
IC50 [5]: 52 µM
IC50 [6]: 7.9 µM

CC1=C2[C@H]3OC(=O)C4(CC(c5ccc(Br)c(F)c5)=NO4)[C@@H]3CC[C@@]2(C)C=CC1=O (stereo partly specified)
IC50 [1]: 33 µM
IC50 [2]: 0.9 µM
IC50 [3]: 3.1 µM
IC50 [4]: 2000 nM
IC50 [5]: 15 µM
IC50 [6]: 0.6 µM

CC1=C2[C@H]3OC(=O)C4(CC(c5cc(Cl)ccc5Cl)=NO4)[C@@H]3CC[C@@]2(C)C=CC1=O (stereo partly specified)
IC50 [1]: 100 µM
IC50 [2]: 39 µM
IC50 [3]: 100 µM
IC50 [4]: 100000 nM
IC50 [5]: 61 µM
IC50 [6]: 100 µM

CC1=C2[C@H]3OC(=O)C4(CC(c5cccc(F)c5)=NO4)[C@@H]3CC[C@@]2(C)C=CC1=O (stereo partly specified)
IC50 [1]: 100 µM
IC50 [2]: 0.4 µM
IC50 [3]: 0.7 µM
IC50 [4]: 100000 nM
IC50 [5]: 100 µM
IC50 [6]: 100 µM

CC1=C2[C@H]3OC(=O)C4(C[C@H](c5cc(Cl)ccc5Cl)N(c5ccccc5)O4)[C@@H]3CC[C@@]2(C)C=CC1=O (stereo partly specified)
IC50 [1]: 100 µM
IC50 [2]: 0.1 µM
IC50 [3]: 77 µM
IC50 [4]: 700 nM
IC50 [5]: 32 µM
IC50 [6]: 0.2 µM

CC1=C2[C@H]3OC(=O)C4(C[C@@H](c5cccc6ccccc56)N(c5ccccc5)O4)[C@@H]3CC[C@@]2(C)C=CC1=O (stereo partly specified)
IC50 [1]: 100 µM
IC50 [2]: 82 µM
IC50 [3]: 3.3 µM
IC50 [4]: 700 nM
IC50 [5]: 100 µM
IC50 [6]: 59 µM

CC1=C2[C@H]3OC(=O)C4(C[C@H](c5cccc([N+](=O)[O-])c5)N(c5ccccc5)O4)[C@@H]3CC[C@@]2(C)C=CC1=O (stereo partly specified)
IC50 [1]: 100 µM
IC50 [2]: 14 µM
IC50 [3]: 81 µM
IC50 [4]: 300 nM
IC50 [5]: 100 µM
IC50 [6]: 100 µM

CC1=C2[C@H]3OC(=O)C4(CC(c5ccc(Br)cc5)=NO4)[C@@H]3CC[C@@]2(C)C=CC1=O (stereo partly specified)
IC50 [1]: 100 µM
IC50 [2]: 0.1 µM
IC50 [3]: 58 µM
IC50 [4]: 100000 nM
IC50 [5]: 100 µM
IC50 [6]: 100 µM

CC1=C2[C@H]3OC(=O)C4(C[C@H](c5cccc6ccccc56)N(c5ccccc5)O4)[C@@H]3CC[C@@]2(C)C=CC1=O (stereo partly specified)
IC50 [1]: 100 µM
IC50 [2]: 14 µM
IC50 [3]: 1.4 µM
IC50 [4]: 600 nM
IC50 [5]: 100 µM
IC50 [6]: 100 µM

CO[C@@]12[C@H](COC(N)=O)C3=C(C(=O)C(C)=C(N)C3=O)N1C[C@@H]1N[C@@H]12 [MITOMYCIN]
IC50 [5]: 0.5 µM

CC1=C2[C@H]3OC(=O)C4(CC(c5ccccc5)=NO4)[C@@H]3CC[C@@]2(C)C=CC1=O (stereo partly specified)
IC50 [1]: 100 µM
IC50 [2]: 100 µM
IC50 [3]: 100 µM
IC50 [4]: 78000 nM
IC50 [5]: 100 µM
IC50 [6]: 100 µM

CC1=C2[C@H]3OC(=O)C4(C[C@H](c5ccc([N+](=O)[O-])cc5)N(c5ccccc5)O4)[C@@H]3CC[C@@]2(C)C=CC1=O (stereo partly specified)
IC50 [1]: 14 µM
IC50 [2]: 0.7 µM
IC50 [3]: 66 µM
IC50 [4]: 500 nM
IC50 [5]: 100 µM
IC50 [6]: 0.1 µM

CC1=C2[C@H]3OC(=O)C4(CC(c5ccc([N+](=O)[O-])cc5)=NO4)[C@@H]3CC[C@@]2(C)C=CC1=O (stereo partly specified)
IC50 [1]: 100 µM
IC50 [2]: 56 µM
IC50 [3]: 100 µM
IC50 [4]: 100000 nM
IC50 [5]: 55 µM
IC50 [6]: 100 µM

CC1=C2[C@H]3OC(=O)C4(C[C@H](c5ccc(F)c(Br)c5)N(c5ccccc5)O4)[C@@H]3CC[C@@]2(C)C=CC1=O (stereo partly specified)
IC50 [1]: 3.7 µM
IC50 [2]: 0.2 µM
IC50 [3]: 19 µM
IC50 [4]: 900 nM
IC50 [5]: 100 µM
IC50 [6]: 2.3 µM
